Measured values taken from ChEMBL document CHEMBL1208758, “GPR109a agonists. Part 2: pyrazole-acids as agonists of the human orphan G-protein coupled receptor GPR109a” (Bioorg Med Chem Lett, 2010).

Legend:
[1] = Oral bioavailability in C57BL/6 mouse at 2 mg/kg; assay type: ADME, organism-based; details: in vivo
In short: (§1)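 Pharmacokinetics in C57BL/6 mice: single dose 1 mg/kg iv or 2 mg/kg po.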

[2] = Plasma clearance in C57BL/6 mouse at 2 mg/kg, po and 1 mg/kg, iv; assay type: ADME, organism-based; in short: as §1
[3] = Volume of distribution at steady state in C57BL/6 mouse at 2 mg/kg, po and 1 mg/kg, iv; assay type: ADME, organism-based; details: in vivo, read-out: Vdss; in short: as §1
[4] = Half life in C57BL/6 mouse at 2 mg/kg, po and 1 mg/kg, iv; assay type: ADME, organism-based; details: in vivo; in short: as §1
Mus musculus = test: Reduction in plasma free fatty acid level in C57BL/6 mouse at 10 mg/kg, ip after 15 mins; assay type: functional; set-up: scale not given: the % may be the effect or the level left; details: route intraperitoneal
In short: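 Male C57BL/6 mice, six per group, single 10 mpk ip dose; plasma free fatty acids measured 15 min after dosing and reported as percent reduction. Niacin given at 100 mpk ip as comparator.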

bioavailability [1] [%]	clearance [2] [mL/min/kg]	Vd [3] [L/kg]	half-life [4] [h]	SMILES	Activity (Mus musculus) [%]
53	24	9.3	–	O=C(O)c1n[nH]c2c1CC(c1cc(F)cc(F)c1F)C2 (centres undefined)	–
27	86	4.2	2.3	Cn1nccc1C1Cc2[nH]nc(C(=O)O)c2C1 (centres undefined)	41
–	–	–	–	Fc1cc(F)c(F)c(C2Cc3[nH]nc(-c4nnn[nH]4)c3C2)c1 (centres undefined)	21
